Activity calls are given as the source filed them. No cut-off for these calls is given here.
Columns and labels:
REH [1] = assay: Induction of apoptosis in human REH cells assessed as induction of ROS production at 1 uM after 60 mins by flow cytometric analysis (reference value: 0.09 %); type: functional
REH [2] = assay: Induction of apoptosis in human REH cells assessed as induction of ROS production at 100 nM after 10 mins by flow cytometric analysis (reference value: 0.33 %); type: functional
REH [3] = assay: Induction of apoptosis in human REH cells assessed as induction of ROS production at 500 nM after 10 mins by flow cytometric analysis (reference value: 0.33 %); type: functional
REH [4] = assay: Induction of apoptosis in human REH cells assessed as induction of ROS production at 1 uM after 10 mins by flow cytometric analysis (reference value: 0.33 %); type: functional
REH [5] = assay: Induction of apoptosis in human REH cells assessed as reduction of KU70 protein expression at 1 uM after 48 hrs by Western blot analysis; type: functional, cell-based
Procedure, shortened: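 Reh cells exposed 48 h to 500 nM or 1 µM, with DMSO-treated cells as control; cell lysates probed by western blot with specific primary antibodies against KU70, PARP1, caspases 3, 8 and 9, BID and FAS; tubulin shown as loading reference.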

REH [6] = assay: Induction of apoptosis in human REH cells assessed as PARP cleavage after 48 hrs by Western blot analysis; type: functional, cell-based
Procedure, shortened: (§1)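 Reh cell lysates were prepared after 48 h treatment at 500 nM and 1 µM, with DMSO-treated cells as control. Western blotting used primary antibodies against KU70, PARP1, caspase 3, BID, caspase 9, FAS and caspase 8, with tubulin also probed.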

REH [7] = assay: Induction of apoptosis in human REH cells assessed as reduction of BID at 1 uM after 48 hrs by Western blot analysis; type: functional, cell-based; procedure, shortened: as §1
REH [8] = assay: Induction of apoptosis in human REH cells assessed as change in caspase 9 expression at 1 uM after 48 hrs by Western blot analysis; type: functional, cell-based; procedure, shortened: as §1
REH [9] = assay: Induction of apoptosis in human REH cells assessed as caspase 8 cleavage after 48 hrs by Western blot analysis; type: functional, cell-based; procedure, shortened: as §1
[10] = Growth inhibition of human NSCLC cells; type: functional
[11] = Growth inhibition of human Leukemia cells; type: functional; conditions: Leukemia cell
[12] = Growth inhibition of human Colon cancer cells; type: functional; conditions: Cancer cell lines
[13] = Growth inhibition of human CNS cancer cells; type: functional; conditions: Cancer cell lines
[14] = Growth inhibition of human Melanoma cells; type: functional; conditions: Melanoma cell
[15] = Growth inhibition of human Ovarian cancer cells; type: functional; conditions: Cancer cell lines
[16] = Growth inhibition of human Renal cancer cells; type: functional; conditions: Cancer cell lines
[17] = Growth inhibition of human Prostate cancer cells; type: functional; conditions: Cancer cell lines
[18] = Growth inhibition of human Breast cancer cells; type: functional; conditions: Cancer cell lines
REH [19] = assay: Cytotoxicity against human REH cells assessed as reduction in cell viability after 24 to 72 hrs by trypan blue exclusion assay; type: functional, cell-based
Procedure, shortened: (§2)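 Reh, K562 and Nalm6 leukemic cells were treated with 10, 50, 100 and 250 µM or with 0.1, 0.5, 1, 5 and 10 µM (compounds dissolved in DMSO). Viability was scored by trypan blue after 24, 48 and 72 h. DMSO-treated cells served as vehicle control.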

K562 [20] = assay: Cytotoxicity against human K562 cells assessed as reduction in cell viability after 24 to 72 hrs by trypan blue exclusion assay; type: functional, cell-based; procedure, shortened: as §2
NALM-6 [21] = assay: Cytotoxicity against human NALM6 cells assessed as reduction in cell viability after 24 to 72 hrs by trypan blue exclusion assay; type: functional, cell-based; procedure, shortened: as §2
K562 [22] = assay: Cytotoxicity against human K562 cells assessed as reduction in cell viability at 0.1 to 10 uM by trypan blue exclusion assay; type: functional, cell-based; conditions: TDE = time-dependent effect; procedure, shortened: as §2
NALM-6 [23] = assay: Cytotoxicity against human NALM6 cells assessed as reduction in cell viability at 0.1 to 10 uM by trypan blue exclusion assay; type: functional, cell-based; conditions: TDE = time-dependent effect; procedure, shortened: as §2
HEK293 [24] = assay: Cytotoxicity against HEK293 cells assessed as induction of cell death at 3 uM after 24 to 72 hrs by live-dead cell assay; type: cell-based; conditions: human, hek293, 3 µM; in the assay text read “24 to 48 hrs” for “24 to 72 hrs”
Procedure, shortened: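 Reh leukemic and 293T human kidney epithelial cells were treated at 3 µM and compared by live-dead cell assay at 24 and 48 h.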

REH [25] = assay: Cytotoxicity against human REH cells assessed as reduction in cell viability at 3 uM after 24 to 72 hrs by trypan blue exclusion assay; type: functional, cell-based
HEK293 [26] = assay: Cytotoxicity against HEK293 cells assessed as reduction in cell viability at 3 uM after 24 to 72 hrs by trypan blue exclusion assay; type: cell-based; conditions: human, hek293, 3 µM
REH [27] = assay: Cell cycle arrest in human REH cells assessed as accumulation at subG1 phase after 48 hrs using propidium iodide by FACS analysis; type: functional, cell-based
Procedure, shortened: (§3)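 Reh and Nalm6 cells exposed 48 h to 0.1, 0.5, 1 and 5 µM, harvested, stained with propidium iodide and analysed by flow cytometry. Gated fractions were sub G1, G1, S and G2. DMSO-treated cells served as vehicle control. Three independent experiments for Reh and two for Nalm6.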

REH [28] = assay: Cell cycle arrest in human REH cells assessed as reduction of cells in G2/M phase after 48 hrs using propidium iodide by FACS analysis; type: functional, cell-based; procedure, shortened: as §3
REH [29] = assay: Cell cycle arrest in human REH cells assessed as reduction of cells in G1 phase after 48 hrs using propidium iodide by FACS analysis; type: functional, cell-based; procedure, shortened: as §3
REH [30] = assay: Cell cycle arrest in human REH cells assessed as reduction of cells in S phase after 48 hrs using propidium iodide by FACS analysis; type: functional, cell-based; procedure, shortened: as §3
[31] = Cell cycle arrest in human NALM6 cells assessed as reduction of cells in G2/M phase after 48 hrs using propidium iodide by FACS analysis; type: functional, cell-based; conditions: NALM-6; procedure, shortened: as §3
[32] = Cell cycle arrest in human NALM6 cells assessed as reduction of cells in G1 phase after 48 hrs using propidium iodide by FACS analysis; type: functional, cell-based; conditions: NALM-6; procedure, shortened: as §3
REH [33] = assay: Induction of apoptosis in human REH cells assessed as early apoptotic cells at 1 uM after 48 hrs using annexin-v-FITC/propidium iodide by FACS analysis (reference value: 6.05 %); type: functional
REH [34] = assay: Induction of apoptosis in human REH cells assessed as late apoptotic cells at 1 uM after 48 hrs using annexin-v-FITC/propidium iodide by FACS analysis (reference value: 5.51 %); type: functional
REH [35] = assay: Induction of apoptosis in human REH cells assessed as induction of ROS production at 1 uM after 10 mins by flow cytometric analysis (reference value: 0.09 %); type: functional
REH [36] = assay: Induction of apoptosis in human REH cells assessed as induction of ROS production at 1 uM after 15 mins by flow cytometric analysis (reference value: 0.09 %); type: functional
REH [37] = assay: Induction of apoptosis in human REH cells assessed as induction of ROS production at 1 uM after 30 mins by flow cytometric analysis (reference value: 0.09 %); type: functional

Work on O=Cc1c(-c2ccc(Br)cc2)nc2sc(Cc3ccccc3)nn12 yielded an Activity (REH [1]) of 0.12%, an Activity (REH [2]) of 0.77% and an Activity (REH [3]) of 0.86%. For the same compound, the Activity (REH [4]) was 0.28%, the Activity (REH [5]) was “Active” and the Activity (REH [6]) was “Dose-dependent effect”. For the same compound, the Activity (REH [7]) was “Active”, the Activity (REH [8]) was “inactive” and the Activity (REH [9]) was “Active”. It also gave a GI50 [10] of 4.2 µM, an LC50 (concentration killing 50% of cells) [10] of 95.5 µM and a TGI [10] of 30.2 µM. The GI50 [11] was 1410 nM, the TGI [11] was 13.5 µM and the GI50 [12] was 2200 nM. The TGI [12] was 10 µM, the CC50 ([12]; read-out: LC50 (the source's name)) was 81.3 µM and the GI50 [13] was 2200 nM. For the same compound, the LC50 [13] was 64.6 µM, the TGI [13] was 7.4 µM and the GI50 [14] was 3.2 µM. The LC50 [14] was 81.3 µM, the TGI [14] was 19.5 µM and the GI50 [15] was 4.2 µM. It also gave a TGI [15] of 41.7 µM, a GI50 [16] of 3.2 µM and an LC50 [16] of 93.3 µM. It also gave a TGI [16] of 20 µM, a GI50 [17] of 3000 nM and a TGI [17] of 24.6 µM. The GI50 [18] was 3.5 µM, the TGI [18] was 28.2 µM and the Activity (REH [19]) was “Dose-dependent effect”. The Activity (K562 [20]) was “Dose-dependent effect”, the Activity (NALM-6 [21]) was “Dose-dependent effect” and the Activity (K562 [22]) was “tde”. The Activity (NALM-6 [23]) was “tde”, the Activity (HEK293 [24]) was “Non-toxic” and the Activity (REH [25]) was “Active”. For the same compound, the Activity (HEK293 [26]) was “Non-toxic”, the Activity (REH [27]) was “Dose-dependent effect” and the Activity (REH [28]) was “Dose-dependent effect”. The Activity (REH [29]) was “Dose-dependent effect”, the Activity (REH [30]) was “Dose-dependent effect” and the Activity [31] was “Dose-dependent effect”. For the same compound, the Activity [32] was “Dose-dependent effect”, the Activity (REH [33]) was 43.03% and the Activity (REH [34]) was 51.32%. It also gave an Activity (REH [35]) of 0.36%, an Activity (REH [36]) of 0.09% and an Activity (REH [37]) of 0.06%.

Source: ChEMBL document CHEMBL3352816, “Synthesis and antiproliferative activity of imidazo[2,1-b][1,3,4]thiadiazole derivatives” (Bioorg Med Chem Lett, 2014)
